13 molecules from ChEMBL document CHEMBL4400560, “Discovery and optimization of novel piperazines as potent inhibitors of fatty acid synthase (FASN)” (Bioorg Med Chem Lett, 2019) can be followed below.

Structures are written as SMILES. Converted amounts (≈) assume the structure as drawn.

The nature of data set [1]: Stability in mouse liver microsomes assessed as compound remaining after 30 mins. Type of data set: ADME, Microsome. Particulars: read-out: Stability. The gist of the method:
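Mouse liver microsomes, 30-min incubation. Result expressed as percent of parent remaining.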

A short description of data set [2]: Kinetic solubility of compound at pH 7.4. Type of data set: physicochemical. Particulars: buffer, read-out: Kinetic_solubility. The gist of the method:
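Kinetic solubility measured at pH 7.4.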

Data set [3] has as its target T1, Fatty acid synthase (Homo sapiens, UniProt P49327). In words: Inhibition of FASN in human BT474 cells preincubated for 1 hr followed by [14C]-acetate addition and measured after 4 hrs by scintillation counting assay. The format is cell-based. A digest of the protocol:
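BT474 breast cancer cells given 14C-acetate, which cellular FASN incorporates via acetyl-CoA into newly made radiolabeled palmitate. IC50 for blocking this incorporation is the mean of at least two separate runs.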

Data set [4] concerns the target T1, Fatty acid synthase. In words: Inhibition of full length recombinant human FASN using acetyl-CoA/malonyl-CoA as substrate preincubated for 60 mins followed by substrate addition and measured after 90 mins in presence of NADPH. The gist of the method: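 Full-length recombinant human FASN. CoA released is detected as a fluorescent conjugate with the coumarin maleimide CPM. IC50 is the mean of at least two separate runs.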

The subject of data set [5] is PC-3. In words: Antiproliferative activity against human PC3 cells after 96 hrs by MTT assay. Type of data set: functional, cell-based. Particulars: PC-3, 96 h. The gist of the method: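 PC3 prostate cancer cells grown in medium with 10% lipid-reduced serum, a condition in which growth depends on de novo lipogenesis, in the presence of inhibitor. Antiproliferative IC50 reported as the mean of at least two separate runs.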

Data set [6] is described as follows: AUC in mouse at mg/kg, po. Type of data set: ADME, organism-based. Further details: concentration or dose not given beside the values. Particulars: in vivo. A digest of the protocol:
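Mouse oral PK study at 5 mg/kg p.o., with plasma exposure taken as AUC0-8h.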

Data set [7] is described as follows: Stability in mouse liver S9 fraction after 1 hr. The format is ADME, subcellular. Particulars: read-out: Stability.
A short description of data set [8]: Stability in mouse hepatocytes after 1 hr. Type of data set: ADME, cell-based, Hepatocyte. Particulars: read-out: Stability.
Data set [9] in a line: Intrinsic clearance in mouse liver microsomes. Type of data set: ADME, Microsome. Particulars: read-out: CLH.
The nature of data set [10]: Toxicity in mouse assessed as drug tolerability administered as single dose. Particulars: in vivo. The gist of the method:
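Mice received a single oral (PO) dose of 5 mg/kg and were watched for acute toxicity to judge tolerability. Female Balb/c nude mice were used for the fluorobenzoxazole analogues. Tolerability was expressed as whether the single dose was tolerated or as a maximum tolerated dose.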

Data set [11] in a line: Intrinsic clearance in human liver microsomes. The format is ADME, Microsome. Particulars: read-out: CLH.

T1 sequence (P49327 whole entry): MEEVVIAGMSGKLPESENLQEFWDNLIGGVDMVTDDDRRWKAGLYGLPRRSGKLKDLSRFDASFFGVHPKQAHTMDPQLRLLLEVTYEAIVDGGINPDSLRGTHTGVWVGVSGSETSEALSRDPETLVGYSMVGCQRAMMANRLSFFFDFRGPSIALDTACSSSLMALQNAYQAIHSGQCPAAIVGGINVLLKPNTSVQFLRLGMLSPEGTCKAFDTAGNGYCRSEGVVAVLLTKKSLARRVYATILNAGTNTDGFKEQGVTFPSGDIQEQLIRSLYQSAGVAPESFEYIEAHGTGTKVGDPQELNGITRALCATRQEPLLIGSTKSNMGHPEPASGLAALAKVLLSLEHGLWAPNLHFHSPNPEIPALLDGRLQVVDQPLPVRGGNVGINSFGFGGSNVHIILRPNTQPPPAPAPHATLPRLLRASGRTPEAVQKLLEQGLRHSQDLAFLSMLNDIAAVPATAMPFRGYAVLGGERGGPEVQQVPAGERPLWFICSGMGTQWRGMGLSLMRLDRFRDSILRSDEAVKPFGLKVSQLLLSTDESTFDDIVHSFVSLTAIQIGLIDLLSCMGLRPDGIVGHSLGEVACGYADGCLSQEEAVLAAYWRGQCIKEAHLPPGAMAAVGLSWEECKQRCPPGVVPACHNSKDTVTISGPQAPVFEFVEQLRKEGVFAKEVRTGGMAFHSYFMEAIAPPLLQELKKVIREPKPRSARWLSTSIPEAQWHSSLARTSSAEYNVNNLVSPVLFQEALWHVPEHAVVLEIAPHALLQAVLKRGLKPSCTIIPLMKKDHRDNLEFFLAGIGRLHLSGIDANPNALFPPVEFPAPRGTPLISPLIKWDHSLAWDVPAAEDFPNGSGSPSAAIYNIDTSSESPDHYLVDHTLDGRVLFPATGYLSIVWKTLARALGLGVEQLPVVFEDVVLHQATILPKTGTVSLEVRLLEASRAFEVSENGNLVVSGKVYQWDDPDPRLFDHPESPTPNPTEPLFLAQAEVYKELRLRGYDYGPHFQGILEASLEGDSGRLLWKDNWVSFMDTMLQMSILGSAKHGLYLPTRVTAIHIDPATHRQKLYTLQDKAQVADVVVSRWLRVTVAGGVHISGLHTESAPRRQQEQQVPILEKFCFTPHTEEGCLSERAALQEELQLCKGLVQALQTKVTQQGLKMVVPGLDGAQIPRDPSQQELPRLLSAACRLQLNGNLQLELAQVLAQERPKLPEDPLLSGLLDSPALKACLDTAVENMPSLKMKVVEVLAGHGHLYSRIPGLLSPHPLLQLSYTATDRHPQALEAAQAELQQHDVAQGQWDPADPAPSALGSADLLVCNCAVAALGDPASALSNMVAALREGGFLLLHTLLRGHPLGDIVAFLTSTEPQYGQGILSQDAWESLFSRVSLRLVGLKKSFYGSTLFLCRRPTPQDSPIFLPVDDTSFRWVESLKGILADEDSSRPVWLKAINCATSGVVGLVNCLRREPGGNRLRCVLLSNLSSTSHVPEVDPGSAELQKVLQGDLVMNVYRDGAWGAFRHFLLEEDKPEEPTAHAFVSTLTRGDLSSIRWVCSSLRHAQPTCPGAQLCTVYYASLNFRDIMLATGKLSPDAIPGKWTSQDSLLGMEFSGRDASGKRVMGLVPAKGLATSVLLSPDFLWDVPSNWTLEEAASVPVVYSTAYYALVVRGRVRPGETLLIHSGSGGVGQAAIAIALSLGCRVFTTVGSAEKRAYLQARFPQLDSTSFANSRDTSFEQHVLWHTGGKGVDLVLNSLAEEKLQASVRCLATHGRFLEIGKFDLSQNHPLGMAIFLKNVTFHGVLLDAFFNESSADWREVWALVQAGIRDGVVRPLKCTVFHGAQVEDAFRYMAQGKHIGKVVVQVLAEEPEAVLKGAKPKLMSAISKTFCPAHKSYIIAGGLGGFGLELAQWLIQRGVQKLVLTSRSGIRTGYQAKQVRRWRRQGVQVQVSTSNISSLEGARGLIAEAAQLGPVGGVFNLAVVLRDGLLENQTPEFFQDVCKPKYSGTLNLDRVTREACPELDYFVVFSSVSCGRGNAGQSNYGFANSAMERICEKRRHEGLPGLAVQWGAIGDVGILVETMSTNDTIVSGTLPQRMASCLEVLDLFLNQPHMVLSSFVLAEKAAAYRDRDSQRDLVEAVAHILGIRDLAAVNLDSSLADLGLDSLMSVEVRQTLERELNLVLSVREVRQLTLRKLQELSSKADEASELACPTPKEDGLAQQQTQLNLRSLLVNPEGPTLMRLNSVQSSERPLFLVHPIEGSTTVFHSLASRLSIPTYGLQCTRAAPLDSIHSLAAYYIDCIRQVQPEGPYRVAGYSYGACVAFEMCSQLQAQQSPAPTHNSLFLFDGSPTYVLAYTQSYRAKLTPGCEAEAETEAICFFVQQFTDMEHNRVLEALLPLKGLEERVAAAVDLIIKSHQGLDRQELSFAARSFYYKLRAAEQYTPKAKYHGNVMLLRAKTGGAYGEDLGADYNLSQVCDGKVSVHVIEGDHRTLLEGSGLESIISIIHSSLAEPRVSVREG

In the case of `O=C(c1ccc(-c2ccc(F)cc2Cl)cc1)N1CCN(C(=O)C2(O)CC2)CC1`, the remaining at 0.5 h in data set [1] came out at 69%. Moreover, the solubility kinetic in data set [2] stood at 67 µM (≈ 27 µg/mL). For the same molecule, the IC50 in data set [3] came to 4960 nM; in [4], 310 nM.

For the molecule `O=C(c1ccc(-c2ccc3[nH]ccc3c2)cc1)N1CCN(C(=O)C2(O)CC2)CC1`, the IC50 in [5] was 4 nM; in data set [3] it was 18 nM; in [4], 16 nM. In [1], the remaining at 0.5 h was 55%. In addition, the solubility kinetic in data set [2] amounted to 60 µM (≈ 23.4 µg/mL).

As to `O=C(c1ccc(-c2ccc(Cl)cc2F)cc1)N1CCN(C(=O)C2(O)CC2)CC1`, the concentration for half-maximal inhibition (IC50) in [5] is 146 nM; in data set [3] it was 336 nM; in data set [4], 110 nM. Further, in data set [1], the remaining at 0.5 h was 92%. In data set [6], the AUC came to 47.6 µM·h. The solubility kinetic in [2] was determined as 33 µM (≈ 13.3 µg/mL). The remaining at 1 h was 70% in [7] and 84% in [8].

Take `O=C(c1ccc(-c2cnc3ccccc3c2)cc1)N1CCN(C(=O)C2(O)CC2)CC1`: the remaining at 0.5 h in data set [1] was 86%. The solubility kinetic in [2] is 82 µM (≈ 32.9 µg/mL). Besides, the IC50 is 12 nM in data set [3] and 10 nM in data set [4].

With `O=C(c1ccc(-c2ccccc2)cc1)N1CCN(C(=O)C2(O)CC2)CC1`, the remaining at 0.5 h in data set [1] was determined as 95%. In data set [4], the IC50 was determined as 350 nM.

Consider `O=C(c1ccc(-c2ccc3ocnc3c2)cc1)N1CCN(C(=O)C2(O)CC2)CC1`, for which the figures for the IC50 in [5], in data set [3] and in [4] were 142 nM, 257 nM and 142 nM, respectively. For the same molecule, the remaining at 0.5 h in data set [1] was found to be 60%. The solubility kinetic in data set [2] worked out at 92 µM (≈ 36 µg/mL).

With `O=C(c1ccc(-c2nc3ccccc3o2)cc1)N1CCN(C(=O)C2(O)CC2)CC1`, the IC50 was found to be 15 nM in data set [5], 101 nM in data set [3] and 54 nM in [4]. Also, in data set [1], the remaining at 0.5 h was 109%. In data set [6], the AUC stood at 28.7 µM·h. In data set [2], the solubility kinetic stood at 83 µM (≈ 32.5 µg/mL). Besides, the microsomal CLint in data set [9] and in data set [11] was 7 µL/min/mg throughout. Further, the MTD in data set [10] was less than 5 mg/kg.

For `O=C(c1ccc(-c2ccccc2)cc1)N1CCN(C(=O)[C@H]2CCCO2)CC1`, the remaining at 0.5 h in [1] came out at 100%. Also, in data set [4], the half-maximal inhibitory concentration (IC50) was determined as 1100 nM.

Take `Cn1ccc2cc(-c3ccc(C(=O)N4CCN(C(=O)C5(O)CC5)CC4)cc3)ccc21`: in data set [1], the remaining at 0.5 h is 81%. Further, the solubility kinetic in [2] worked out at 3 µM (≈ 1.21 µg/mL). Also, the IC50 in [3] came to 19 nM; in data set [4], 12 nM.

Regarding `CC(C)(O)C(=O)N1CCN(C(=O)c2ccc(-c3ccccc3)cc2)CC1`, the remaining at 0.5 h in data set [1] stood at 99%. Moreover, the IC50 in [4] was found to be 35000 nM.

For the molecule `O=C(c1ccc(-c2nc3ccc(Cl)cc3o2)cc1)N1CCN(C(=O)C2(O)CC2)CC1`, the IC50 in data set [5] was found to be 29 nM; in data set [3] it was 104 nM; in data set [4] it was 97 nM. Moreover, the remaining at 0.5 h in [1] was found to be 92%. Further, the solubility kinetic in data set [2] worked out at 7 µM (≈ 2.98 µg/mL).

Turning to `O=C(c1ccc(-c2nc3cc(Cl)ccc3o2)cc1)N1CCN(C(=O)C2(O)CC2)CC1`, the IC50 was found to be 49 nM in [5], 136 nM in [3] and 69 nM in data set [4]. Further, in [1], the remaining at 0.5 h came out at 85%. For the same molecule, the solubility kinetic in data set [2] came out at 6 µM (≈ 2.56 µg/mL).

On to `COc1ccc(-c2ccc(C(=O)N3CCN(C(=O)C4(O)CC4)CC3)cc2)c(Cl)c1`, for which the IC50 in [4] came to 3100 nM.
